Reference: ChEMBL document CHEMBL1139946, “1-Aryl-4,6-dihydropyrazolo[4,3-d][1]benzazepin-5(1H)-ones: a new class of antiproliferative agents with selectivity for human leukemia and breast cancer cell lines” (Eur J Med Chem, 2007)

What was measured:
[1] = tested on: K562; assay: Antitumor activity against human K562 cells after 48 hrs by sulforhodamine B protein assay; format: functional; conditions: K562, 48 h
Outline: (§1)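 Part of the NCI 60-cell-line screen. Compounds tested at five concentrations (10^-8 to 10^-4 M) with continuous exposure for 48 h. Cell growth read by sulforhodamine B protein assay, with percent growth from optical density of treated versus untreated control cultures. GI50 is the concentration giving 50% net growth inhibition.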

[2] = tested on: MDA-MB-435; assay: Antitumor activity against human MDA-MB435 cells after 48 hrs by sulforhodamine B protein assay; format: functional; conditions: MDA-MB-435, 48 h; outline: as §1

GI50 [1]: 0.1 µM | GI50 [2]: 0.2 µM
SMILES: COc1cccc2c1C(=O)c1c(O)c3c(c(O)c1C2=O)C[C@@](O)(C(=O)CO)C[C@@H]3O[C@H]1C[C@H](N)[C@H](O)[C@H](C)O1 [DOXORUBICIN]
